Laboratory results reported in article PMC8592115 (ACS Medicinal Chemistry Letters, 2021).
“Also recorded” adds a separate entry of the source.

Legend:
[1] = Qualitative solubility of compounds in NMR titration samples; format: physicochemical; settings: samples prepared for NMR titration
How it was run: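 Test compound titrated into CXCL12 at increasing concentrations up to 1600 μM, with HSQC spectra recorded at each step. Solubility was scored against a cut-off of ≥1600 μM in these titration samples. Soluble compounds counted as binders if they also shifted at least two of residues I28, V39 and A40 by ≥0.5 ppm.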

CXCL12 [2] = biological target: T1, CXCL12 (Homo sapiens, UniProt P48061); assay: Calculation of ligand efficiency; settings: Table 6; LLE = pKd – cLogP
CXCL12 [3] = biological target: T1, CXCL12; assay: 2D NMR chemical shift perturbation titration of 15N-CXCL12; format: binding; settings: for precipitation/aggregation of CXCL12 on addition of compound: NMR titration samples

solubility, qualitative [1]	Compound	precipitation/aggregation of CXCL12 on addition of compound (CXCL12 [3])	further results
notably more soluble than its analogues	O=C(O)CSc1nc(SCC(=O)O)nc(N2CCOCC2)n1 [Compound 24j]	–	LLE (lipophilic ligand efficiency) (CXCL12 [2]): 2.07
–	O=C(O)CSc1nc(SCC(=O)O)nc(-c2cnc3ccccc3c2)n1 [Compound 13l]	precipitated the protein from solution; also recorded: caused CXCL12 to precipitate	–
insoluble; also recorded: low solubility	O=C(O)CSc1nc(SCC(=O)O)nc(-c2ccc(-c3ccccc3)cc2)n1 [Compound 13e]	–	–
–	O=C(O)CSc1nc(SCC(=O)O)nc(-c2ccc(Oc3ccccc3)cc2)n1 [Compound 13m]	precipitated the protein from solution; also recorded: caused CXCL12 to precipitate	–
–	O=C(O)CSc1nc(SCC(=O)O)nc(-c2ccoc2)n1 [Compound 13n]	precipitated the protein from solution; also recorded: caused CXCL12 to precipitate	–
–	O=C(O)CSc1nc(SCC(=O)O)nc(C2C3CC4CC(C3)CC2C4)n1 (centres unmarked) [Compound 17, 2,2'-((6-((1r,3r)-Adamantan-2-yl)-1,3,5-triazine-2,4-diyl)bis(sulfanediyl))diacetic acid]	–	Kd (CXCL12 [3]): > 1600 µM
–	O=C(O)CSc1nc(SCC(=O)O)nc(C2=CCCCC2)n1 [Compound 20, 2,2'-((6-(Cyclohex-1-en-1-yl)-1,3,5-triazine-2,4-diyl)bis(sulfanediyl))diacetic acid]	caused the protein to precipitate; also recorded: b 20 caused CXCL12 to precipitate	–
–	O=C(O)c1ccc(Nc2nc(Nc3ccc(C(=O)O)cc3)nc(-c3ccccc3)n2)cc1 [Compound 9m]	caused aggregation and precipitation of the protein	–
qualitatively greater solubility	O=C(O)CSc1nc(SCC(=O)O)nc(-c2ccc(N3CCOCC3)cc2)n1 [Compound 13i]	–	–

Compound	solubility, qualitative [1]	precipitation/aggregation of CXCL12 on addition of compound (CXCL12 [3])	further results
O=C(O)CSc1nc(SCC(=O)O)nc(Sc2ccccc2)n1 [Compound 24a, 2,2'-((6-(Phenylthio)-1,3,5-triazine-2,4-diyl)bis(sulfanediyl))diacetic acid]	not as soluble as some of our other analogues	–	–
